NR1D1 modulator: Rev-erb alpha (human) modulation; P20393; activity, % at 10 µM; Rev-erbα–FITC-DNA binding, fluorescence polarization, 90 min; 0.79% of 370,000 active;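 active = activity above about 14%, limit read from the data; passing the limit was not always enough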;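 also: 0% = DMSO wells with 35 nM protein and 100% = DMSO wells with 750 nM protein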
Target sequence (P20393 whole entry, looked up): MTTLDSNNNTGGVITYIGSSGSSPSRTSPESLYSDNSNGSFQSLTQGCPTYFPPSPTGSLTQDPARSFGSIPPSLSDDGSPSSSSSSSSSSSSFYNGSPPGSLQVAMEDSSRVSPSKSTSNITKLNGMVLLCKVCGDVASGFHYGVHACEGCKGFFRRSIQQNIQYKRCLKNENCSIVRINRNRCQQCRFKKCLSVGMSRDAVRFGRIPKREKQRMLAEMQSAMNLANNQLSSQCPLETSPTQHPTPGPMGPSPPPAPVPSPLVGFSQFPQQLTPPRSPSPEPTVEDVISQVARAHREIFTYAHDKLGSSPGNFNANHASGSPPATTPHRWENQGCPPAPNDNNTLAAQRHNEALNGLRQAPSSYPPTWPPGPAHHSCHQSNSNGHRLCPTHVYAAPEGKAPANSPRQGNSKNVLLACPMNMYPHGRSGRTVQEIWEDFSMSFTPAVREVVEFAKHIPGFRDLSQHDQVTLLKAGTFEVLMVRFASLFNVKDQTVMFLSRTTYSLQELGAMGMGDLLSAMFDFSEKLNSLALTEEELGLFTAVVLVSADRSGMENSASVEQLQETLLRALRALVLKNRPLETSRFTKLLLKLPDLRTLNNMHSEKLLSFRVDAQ
PG9 Ab binder: PG9 antibody binding by small molecule | TR-FRET gp120-PG9 antibody binding | inhibition, % at 6.7 µM | 0.43% of 360,000 active; in the data active = inhibition above about 8.5%
Rin1 Abl inh: human Rin1-Abl interaction inhibition; TR-FRET Rin1/Abl binding, biochemical; 0.4% of 360,000 active; P00519+Q13671; AID 588664; inhibition, % at 7.35 µM; in the data active = inhibition above about 5%, passing the limit was not always enough
Tb MetRS inh: blocks T. brucei methionyl-tRNA synthetase activity. purified T. brucei MetRS, ATP depletion, Kinase-Glo luminescence. inhibition, % at 11.9 µM. 0.4% of 360,000 active;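 active = inhibition above a per-plate cutoff of the control wells' mean inhibition plus 3 SD, cut at about 5.5% in these data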;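 also: 0% = DMSO wells median and 100% = median of wells with control inhibitor compound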
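System: purified T. brucei MetRS enzyme / Detection: Kinase-Glo luciferase luminescence reporting remaining unconsumed ATP / Medium: HEPES buffer with MgCl2, KCl, DTT, spermine, BSA, pyrophosphatase / Replication: singlicate, one well per compound / Evaluation: percent inhibition relative to median high and low control wells / Schedule: 2 h aminoacylation at 25 °C after 15 min preincubation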
TbMetRS confirm: confirmation of Trypanosoma brucei MetRS inhibitors; shares compounds with Tb MetRS inh; inhibition, % at 11.9 µM; 93% of 1,400 active; T. brucei MetRS enzyme, luminescence (ATP depletion); AID 624412; in the data active = inhibition above about 7%
Jurkat tox: Jurkat T cell cytotoxicity for MetRS hits; shares compounds with Tb MetRS inh; Jurkat cells viability, ATP luminescence; inhibition, % at 8.3 µM; 12% of 1,400 active; in the data active = inhibition above about 15%;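 also: 0% = vehicle and 100% = reference inhibitor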
Tb MetRS inh FP: orthogonal test for Trypanosoma brucei MetRS inhibitors | 44% of 1,400 active | inhibition, % at 11.9 µM | shares compounds with Tb MetRS inh | purified T. brucei MetRS, fluorescence polarization | AID 651607; in the data active = inhibition above about 17%;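 also: 0% = vehicle wells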
Starred values were filed as active, the others as inactive. Rows were chosen to be rich in hits. Some 1.8% of all compounds tested hit in one or more screens of this group.

Screening COC(=O)c1cc(=O)n(Cc2ccco2)c(=Nc2ccccc2)s1 returned NR1D1 modulator -7 and PG9 Ab binder -2.
`Cc1cc(C(N)=O)c2cc(Br)ccc2n1` gave NR1D1 modulator -2, PG9 Ab binder -1, Rin1 Abl inh 1 and Tb MetRS inh 0.
`COCCNC(=O)c1c[nH]c2ccc(OC)cc2c1=O` gave NR1D1 modulator 0, PG9 Ab binder -1, Rin1 Abl inh 0 and Tb MetRS inh -1.
`CN(C)CCNC(=O)c1ccc(COc2ccc(Cl)cc2Cl)cc1` gave NR1D1 modulator -5, PG9 Ab binder 0, Rin1 Abl inh 0, Tb MetRS inh 9.7*, TbMetRS confirm 16*, Jurkat tox 27* and Tb MetRS inh FP 13.
Screening CCOC(=O)[C@@]12CCCC3=C1N(CCC3)C(=O)[C@H]2CC(=O)NCc1ccccc1 returned NR1D1 modulator -1.
CCOC(=O)C1=C(CC)Nc2ccccc2N=C1NC(=O)c1cc(C)on1 was read as NR1D1 modulator -6, PG9 Ab binder -1, Rin1 Abl inh 2 and Tb MetRS inh 0.
Screening Cc1ccc2nc(SCC(=O)NCc3ccc(S(N)(=O)=O)cc3)[nH]c2c1 returned NR1D1 modulator 1, PG9 Ab binder 0, Rin1 Abl inh 2 and Tb MetRS inh 0.
`CCOC(=O)c1sc2nc(SCC(=O)NCc3ccco3)n(Cc3ccccc3)c(=O)c2c1C` gave NR1D1 modulator -1, PG9 Ab binder 1, Rin1 Abl inh 0 and Tb MetRS inh 0.
Screening COc1cccc(-n2c(SCC(=O)N3CCOCC3)nnc2-c2c[nH]c3ccccc23)c1 returned NR1D1 modulator -1, PG9 Ab binder -3, Rin1 Abl inh 3, Tb MetRS inh 18*, TbMetRS confirm 30*, Jurkat tox 9 and Tb MetRS inh FP 6.
Screening CCc1cc(-c2n[nH]c(C)c2-c2nc(C)cs2)c(O)cc1OC returned NR1D1 modulator 0, PG9 Ab binder -3, Rin1 Abl inh -2 and Tb MetRS inh 0.
Screening O=C(NCc1nc2ccccc2[nH]1)c1ccc([N+](=O)[O-])cc1 returned NR1D1 modulator -3, PG9 Ab binder 1, Rin1 Abl inh 4, Tb MetRS inh 52*, TbMetRS confirm 75*, Jurkat tox 2 and Tb MetRS inh FP 40*.
Screening O=C(CSc1nnc(CCc2nc3ccccc3[nH]2)n1-c1ccccc1)NCc1ccccc1 returned NR1D1 modulator -3, PG9 Ab binder 0, Rin1 Abl inh -2, Tb MetRS inh 6.2*, TbMetRS confirm 9.2*, Jurkat tox 5 and Tb MetRS inh FP -2.
O=C(CN1C(=O)c2ccc(Br)cc2C1=O)NCC1CCCO1 (configuration not stated) was read as NR1D1 modulator 3, PG9 Ab binder -1, Rin1 Abl inh 2 and Tb MetRS inh -1.
For C[C@H]1[C@H](N(Cc2cccs2)Cc2cccs2)CC[C@@]23CCCN2C(=O)CCC[C@@H]13 the results were NR1D1 modulator 5.
Screening Cc1ccc(C2NC(=NCc3ccccc3)Nc3nc(C)cc(=O)n32)cc1 (configuration not stated) returned NR1D1 modulator -7, PG9 Ab binder -1, Rin1 Abl inh 0, Tb MetRS inh 7.6*, TbMetRS confirm 17*, Jurkat tox -1 and Tb MetRS inh FP -1.
`CCCCN(C(=O)c1ccc2c(c1)S(=O)(=O)N=C1CCCCCN12)c1c(N)n(CC(C)C)c(=O)[nH]c1=O` gave NR1D1 modulator -5, PG9 Ab binder 1, Rin1 Abl inh 2 and Tb MetRS inh -1.
Screening Cc1ccc(-c2cc(C(=O)NN=Cc3ccc(N(C)C)cc3)[nH]n2)cc1C returned NR1D1 modulator -26.
For C=CCNc1ncnc2c1[nH]c1ccc(Cl)cc12 the results were NR1D1 modulator 2, PG9 Ab binder -1, Rin1 Abl inh -1, Tb MetRS inh 51*, TbMetRS confirm 64*, Jurkat tox 18* and Tb MetRS inh FP 38*.
Screening CC(=O)Nc1ccc(S(=O)(=O)N2CCC(Oc3ccc(-n4cnnn4)cc3)CC2)cc1 returned NR1D1 modulator -3, PG9 Ab binder -1, Rin1 Abl inh 1, Tb MetRS inh 6.0*, TbMetRS confirm 15*, Jurkat tox 6 and Tb MetRS inh FP 5.
For O=S(=O)(c1ccc2c(c1)OCCO2)N1CCC(c2nc3ccc(Cl)cc3[nH]2)CC1 the results were NR1D1 modulator -2, PG9 Ab binder -2, Rin1 Abl inh 5, Tb MetRS inh 12*, TbMetRS confirm 17*, Jurkat tox 24* and Tb MetRS inh FP 12.
Screening COc1ccc(OC)c(CNC(=O)c2[nH]c(C(F)(F)F)nc2-c2ccccc2)c1 returned NR1D1 modulator -1, PG9 Ab binder -2, Rin1 Abl inh 3 and Tb MetRS inh -2.
For O=C(Cn1cc(C(=O)C(=O)N2CCOCC2)c2ccccc21)Nc1cccc(C(F)(F)F)c1 the results were NR1D1 modulator -1, PG9 Ab binder 0, Rin1 Abl inh 3, Tb MetRS inh 90*, TbMetRS confirm 97*, Jurkat tox 3 and Tb MetRS inh FP 95*.
For O=C(/C(=C\c1ccccc1)c1nc2ccccc2[nH]1)c1ccc(Cl)cc1 the results were NR1D1 modulator 4, PG9 Ab binder 2, Rin1 Abl inh 2, Tb MetRS inh 9.7*, TbMetRS confirm 4, Jurkat tox 79* and Tb MetRS inh FP 0.
Screening CC(=O)c1cccc(S(=O)(=O)N2CCC(c3nc4ccccc4[nH]3)CC2)c1 returned NR1D1 modulator -4, PG9 Ab binder -2, Rin1 Abl inh -2 and Tb MetRS inh 0.
`O=C(/C=C/c1ccc(Br)cc1)NC(=O)c1ccccc1O` gave NR1D1 modulator -4, PG9 Ab binder -3, Rin1 Abl inh -1, Tb MetRS inh 7.2*, TbMetRS confirm 8.8*, Jurkat tox -3 and Tb MetRS inh FP 4.
For Cc1nn(-c2ccc(F)cc2)c2nc(N)c(C#N)c(-c3ccc(O)c(O)c3)c12 the results were NR1D1 modulator 5, PG9 Ab binder 1, Rin1 Abl inh 7 and Tb MetRS inh -1.
CC(=O)NCCCOc1ccc([N+](=O)[O-])cc1Cl was read as NR1D1 modulator 1, PG9 Ab binder -1, Rin1 Abl inh 0, Tb MetRS inh 7.3*, TbMetRS confirm 14*, Jurkat tox -1 and Tb MetRS inh FP 5.
For Cn1nccc1-c1coc2c(C(=O)N3CCOCC3)cccc12 the results were NR1D1 modulator 0, PG9 Ab binder -1, Rin1 Abl inh 1, Tb MetRS inh 7.6*, TbMetRS confirm 5, Jurkat tox -10 and Tb MetRS inh FP 2.
